Assay results taken from ChEMBL document CHEMBL2321821, “Inhibition of the β-carbonic anhydrases from Mycobacterium tuberculosis with C-cinnamoyl glycosides: identification of the first inhibitor with anti-mycobacterial activity” (Bioorg Med Chem Lett, 2013).
Converted amounts (≈) assume the structure as drawn. The source made the active and inactive calls. The rule behind the calls is not given here.

What was measured:
[1] = Inhibition of Mycobacterium tuberculosis Rv1284 beta-carbonic anhydrase by stopped flow assay
Summary of the method: (§1)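 Recombinant mtCA enzyme. CO2 hydration was followed by stopped-flow with phenol red indicator (0.02 mM) read at 557 nm, in 20 mM Hepes pH 7.5 with 20 mM Na2SO4, over 10–100 s. CO2 was 1.7–17 mM. Inhibitor was diluted in water and preincubated with enzyme 15 min at room temperature. Uncatalyzed rate subtracted; three determinations.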

[2] = Inhibition of Mycobacterium tuberculosis Rv3588c beta-carbonic anhydrase by stopped flow assay; summary of the method: as §1
[3] = test system: Mycobacterium tuberculosis; assay: Antimicrobial activity against Mycobacterium tuberculosis H37Rv assessed as growth inhibition at 50 ug/ml after 7 days by serial twofold dilution method; assay type: functional, organism-based
Summary of the method: (§2)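 Broth microdilution against H37Rv in Middlebrook 7H9-ADS-G, with 0.05% Tween 80. Compounds from DMSO stock (10 mg/ml), twofold serial dilution on plate. Inoculum is a 1/25 dilution of a mid-log suspension (McFarland 1.0), ~10⁶ CFU per well. Rifampicin control; growth and sterility controls. Incubated 37 °C for 7 days. Growth read visually by turbidity; run in duplicate.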

[4] = Inhibition of Mycobacterium tuberculosis Rv3273 beta-carbonic anhydrase by stopped flow assay; summary of the method: as §1
[5] = test system: Mycobacterium tuberculosis; assay: Antimicrobial activity against Mycobacterium tuberculosis H37Rv assessed as growth inhibition at < /= 25 ug/ml after 7 days by serial twofold dilution method; assay type: functional, organism-based; summary of the method: as §2
[6] = test system: Mycobacterium tuberculosis; assay: Antimicrobial activity against Mycobacterium tuberculosis H37Rv assessed as growth inhibition at 100 ug/ml after 7 days by serial twofold dilution method; assay type: functional, organism-based; summary of the method: as §2
[7] = test system: Mycobacterium tuberculosis; assay: Antimicrobial activity against Mycobacterium tuberculosis H37Rv after 30 days; assay type: functional
Summary of the method: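 M. tuberculosis H37Rv, fresh culture, ~1 × 10³ CFU plated onto solid Middlebrook 7H11 with ADS (1/10 v/v) and glycerol (1% v/v). Compound added to molten medium in wells at chosen concentrations. Incubated 37 °C for 30 days, then inspected visually. MIC99.9% taken as the concentration giving 99.9% reduction in cell counts.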

| SMILES | Ki [1] [µM] | Ki [2] [µM] | growth inhibition (GI) [3] | Ki [4] [µM] | growth inhibition (GI) [5] | growth inhibition (GI) [6] | MIC [7] [µg/mL] |
| --- | --- | --- | --- | --- | --- | --- | --- |
| O=C(/C=C/c1ccc(O)cc1)C[C@@H]1O[C@H](CO)[C@H](O)[C@H](O)[C@H]1O | 4.5 | 0.94 | inactive | 4.13 | inactive | inactive |  |
| O=C(/C=C/c1cccc(O)c1)C[C@@H]1O[C@H](CO)[C@H](O)[C@H](O)[C@H]1O | 1.16 | 0.51 | Active | 3.25 | inactive | Active | 100 (≈ 308 µM) |
| CC(=O)OC[C@H]1O[C@@H](CC(=O)/C=C/c2ccc(O)cc2)[C@H](OC(C)=O)[C@@H](OC(C)=O)[C@@H]1OC(C)=O | 2.9 | 0.35 | Active | 13.1 | inactive | Active | > 100 |
| CC(=O)OC[C@H]1O[C@@H](CC(=O)/C=C/c2cccc(O)c2)[C@H](OC(C)=O)[C@@H](OC(C)=O)[C@@H]1OC(C)=O | 2.1 | 0.64 | Active | 19 | inactive | Active | 3.12 (≈ 6.35 µM) |
| Oc1ccccc1 [PHENOL] | 64 |  |  | 79 |  |  |  |
| O=C(/C=C/c1cccc(O)c1)C[C@@H]1O[C@H](CO)[C@@H](O)[C@H](O)[C@H]1O | 0.14 | 0.24 | inactive | 6.21 | inactive | inactive |  |
| CC(=O)OC[C@H]1O[C@@H](CC(=O)/C=C/c2cccc(O)c2)[C@H](OC(C)=O)[C@@H](OC(C)=O)[C@H]1OC(C)=O | 3.8 | 0.87 | inactive | 15.6 | inactive | inactive |  |
| O=C(/C=C/c1ccc(O)cc1)C[C@@H]1O[C@H](CO)[C@@H](O)[C@H](O)[C@H]1O | 0.93 | 0.13 | Active | 4.13 | inactive | Active |  |
| CC(=O)OC[C@H]1O[C@@H](CC(=O)/C=C/c2ccc(O)cc2)[C@H](OC(C)=O)[C@@H](OC(C)=O)[C@H]1OC(C)=O | 4.5 | 1.15 | inactive | 12 | inactive | inactive |  |
